{"data": "Measurements from different studies", "target": "Casein kinase II subunit alpha (CSNK2A1, Homo sapiens, UniProt P68400)", "note": "Lines come from different studies, so protocols differ."}
{"Compound": "N#CCCc1ccc2c(c1)-c1[nH]c3ccc([N+](=O)[O-])cc3c1CC(=O)N2", "test": "cell-free assay", "setting": "0.5 µM", "measurement": "remaining signal", "value": "91.2%"}
{"Compound": "CN(C)C(=O)Cn1cc(-c2nc([C@@](C)(c3ccc(-c4cnc(N)nc4)cc3)C3CC3)no2)cn1", "test": "cell-free assay, competition with immobilised ligand", "setting": "1 µM", "measurement": "remaining binding", "value": "88%"}
{"Compound": "COc1cc(Nc2cnc(C#N)c(O[C@H](C)CN(C)C)n2)ncc1-c1cnn(C)c1", "test": "enzyme activity, inhibitor, radiometric", "setting": "1 µM", "measurement": "remaining activity", "value": "110%"}
{"Compound": "CCC1(CC)NC(=O)c2c(c3ccc(Cl)c(Cl)c3n2C)C1C#N (stereo not shown)", "test": "thermal stability, DSF", "setting": "10 µM", "measurement": "ΔTm", "value": "0 °C"}
{"Compound": "Cc1ccc(Nc2nccc(N(C)c3ccc4c(C)n(C)nc4c3)n2)cc1S(N)(=O)=O", "test": "enzyme activity, inhibitor", "setting": "0.3 µM", "measurement": "inhibition", "value": "-9%"}
{"Compound": "O=C(N1CCS(=O)(=O)CC1)N1C[C@H](c2ccc(OC(F)(F)F)cc2)C[C@H](c2nc(C3CC3)no2)C1", "test": "cell-free assay, competition with immobilised ligand", "setting": "1 µM", "measurement": "remaining binding", "value": "100%"}
{"Compound": "Cc1cc(NC(=O)c2cccc3cc(-c4cccc5[nH]nc(N)c45)ccc23)ccc1F", "test": "enzyme activity, inhibitor", "setting": "0.1 µM", "measurement": "activity vs control", "value": "109%"}
{"Compound": "O=C(Nc1ccc(Oc2ccc(F)cc2)cc1)N1CCc2ncccc2[C@H]1c1ccc(F)cc1", "test": "cell-free assay, competition with immobilised ligand", "setting": "1 µM", "measurement": "remaining binding", "value": "99%"}
{"Compound": "CNC(=O)c1cc(Oc2ccc(NC(=O)Nc3ccc(Cl)c(C(F)(F)F)c3)cc2)ccn1", "test": "cell-free assay", "setting": "0.5 µM", "measurement": "remaining signal", "value": "108%"}
{"Compound": "CCCS(=O)(=O)Nc1ccc(F)c(C(=O)c2c[nH]c3ncc(-c4ccc(Cl)cc4)cc23)c1F", "test": "enzyme activity, inhibitor", "setting": "1 µM", "measurement": "inhibition", "value": "< 10%"}
{"Compound": "O=C1Nc2ccc(Cl)cc2C1=Cc1cc(Cl)c(O)c(Cl)c1", "test": "cell-free assay", "setting": "0.5 µM", "measurement": "remaining signal", "value": "26.5%"}
{"Compound": "Cn1c2c(c3ccc(Cl)c(Cl)c31)C(C#N)C1(CCCCC1)NC2=O (racemic)", "test": "thermal stability, DSF", "setting": "10 µM", "measurement": "ΔTm", "value": "0.7 °C"}
{"Compound": "FC(F)(F)c1ccc2c(c1)nc(-c1cccnc1)n2C1CC1", "test": "cell-free assay, competition with immobilised ligand", "setting": "1 µM", "measurement": "remaining binding", "value": "100%"}
{"Compound": "CN1CCC2(CC1)NC(=O)c1c(c3ccc(Cl)c(Cl)c3n1C)C2C#N (racemic)", "test": "thermal stability, DSF", "setting": "10 µM", "measurement": "ΔTm", "value": "2.5 °C"}
{"Compound": "CC(C)(O)[C@H]1CC[C@H](Nc2ccc3ncc(-c4cccc(C(F)(F)F)c4)n3n2)CC1", "test": "enzyme activity, inhibitor", "setting": "1 µM", "measurement": "remaining activity", "value": "61%"}
{"Compound": "O=C(Nc1cnc(Oc2ccc(F)cc2)nc1)N1CCc2ncccc2[C@@H]1c1ccc(F)cc1", "test": "cell-free assay, competition with immobilised ligand", "setting": "1 µM", "measurement": "remaining binding", "value": "93%"}
{"Compound": "Oc1cccc(-c2nc(N3CCOCC3)c3oc4ncccc4c3n2)c1", "test": "enzyme activity, inhibitor", "setting": "10 µM", "measurement": "remaining activity", "value": "102%"}
{"Compound": "CC(C)(C)c1nc2c(s1)c1nc(N)ncc1c1ccc(NS(=O)(=O)c3c(F)cccc3F)c(F)c12", "test": "enzyme activity, inhibitor, radiometric", "setting": "1 µM", "measurement": "remaining activity", "value": "88%"}
{"Compound": "CCN(CC)c1ccc(C2=NNC(=O)CC2C)cc1[N+](=O)[O-] (stereo not shown)", "test": "enzyme activity, inhibitor", "setting": "10 µM", "measurement": "remaining activity", "value": "96%"}
{"Compound": "Cc1sc(C(=O)NC2COC2)cc1-n1cc(NC(=O)Nc2c(F)cccc2Cl)cn1", "test": "enzyme activity, inhibitor", "setting": "10 µM", "measurement": "remaining activity", "value": "97%"}
{"Compound": "O=C(O)c1cc(-c2ccc(C3CCNCC3)cc2)c2ccc(-c3ccc(C(F)(F)F)cc3)cc2c1", "test": "cell-free assay, competition with immobilised ligand", "setting": "1 µM", "measurement": "remaining binding", "value": "100%"}
{"Compound": "COc1cc2ncnc(Nc3ccc(Oc4ccccc4)c(C)c3C)c2cc1OC", "test": "enzyme activity, inhibitor", "setting": "1 µM", "measurement": "inhibition", "value": "5%"}
{"Compound": "Cn1c2c(c3ccc(Cl)c(Cl)c31)C(C#N)C1(CCN(C(=O)OC(C)(C)C)CC1)NC2=O (racemic)", "test": "thermal stability, DSF", "setting": "10 µM", "measurement": "ΔTm", "value": "-0.1 °C"}
{"Compound": "CCN(CC)CCNC(=O)c1c(C)[nH]c(/C=C2\\C(=O)Nc3ccc(F)cc32)c1C", "test": "enzyme activity, inhibitor", "setting": "10 µM", "measurement": "inhibition", "value": "22%"}
{"Compound": "Nc1cnc(N2CCc3cc(S(=O)(=O)Nc4c(F)cc(Cl)cc4F)cc(N4CCCC4=O)c32)nc1", "test": "cell-free assay, competition with immobilised ligand", "setting": "1 µM", "measurement": "remaining binding", "value": "100%"}
{"Compound": "CC(C)(C)C(=O)c1sc(NC2CCCCC2)nc1N", "test": "enzyme activity, inhibitor", "setting": "10 µM", "measurement": "remaining activity", "value": "118%"}
{"Compound": "C[C@@H]1CN(c2cc(-c3n[nH]c4ccc(OC5(C)CC5)cc34)ncn2)C[C@H](C)O1", "test": "cell-free assay, competition with immobilised ligand", "setting": "0.1 µM", "measurement": "remaining binding", "value": "66%"}
{"Compound": "Cc1ccc(C(=O)NCc2ccsc2)cc1C#Cc1cn(C(C)C)c2ncnc(N)c12", "test": "enzyme activity, inhibitor", "setting": "1 µM", "measurement": "activity vs control", "value": "94%"}
{"Compound": "Cn1c2c(c3ccc(Cl)c(Cl)c31)C(C#N)C1(CCOCC1)NC2=O (stereo not shown)", "test": "thermal stability, DSF", "setting": "10 µM", "measurement": "ΔTm", "value": "2.1 °C"}
{"Compound": "CCCOc1ccc(OC)c(F)c1C(=O)c1ccc(C(=O)N[C@@H]2CNC[C@H]2NC(=O)c2ccc3[nH]ncc3c2)cc1", "test": "enzyme activity, inhibitor", "setting": "10 µM", "measurement": "remaining activity", "value": "108%"}
{"Compound": "Nc1ncnc2occ(-c3ccc(NC(=O)Nc4cc(C(F)(F)F)ccc4F)cc3)c12", "test": "enzyme activity, inhibitor", "setting": "20 µM", "measurement": "remaining activity", "value": "63%"}
